pKi: −log10 of the molar value.
What was measured:
[1] = test system: Human immunodeficiency virus; assay: Antiviral activity against wild type HIV H9-3B infected in human MT2 cells assessed as inhibition of viral replication measuring p24 level after 3 days in presence of 10% fetal bovine serum; type: functional; details: Human immunodeficiency virus 1, MT2, Serum; read-out: CIC95
In short: (§1)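 Multiple-cycle spread assay in MT2 cells with wild-type H9IIIB virus. Cells were infected overnight at moi ≈ 0.01 without compound, washed, then cultured 3 days across varying compound concentrations in RPMI 1640 with 10% FBS or 50% NHS. p24 was measured in supernatants. CIC95 is the lowest concentration inhibiting replication ≥95%, as the geometric mean of ≥2 determinations.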

[2] = target: Human immunodeficiency virus type 1 reverse transcriptase (Human immunodeficiency virus 1, UniProt Q72547, K103N); assay: Inhibition of RNA-dependent DNA polymerase activity of recombinant HIV reverse transcriptase K103N mutant assessed as BrdU incorporation by standard ECL assay
[3] = Inhibition of RNA-dependent DNA polymerase activity of wild type HIV reverse transcriptase assessed as BrdU incorporation by standard ECL assay; set-up: species or system Human immunodeficiency virus
In short: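 Purified recombinant wild-type RT polymerase activity was measured using a 500-nt heteropolymeric RNA template and a biotinylated DNA primer. BrdU incorporation was detected with a ruthenylated anti-BrdU antibody by electrochemiluminescence. Ki is the geometric mean of at least two determinations, each within 25% of the mean.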

[4] = test system: Human immunodeficiency virus; assay: Antiviral activity against HIV with reverse transcriptase K103N mutant infected in human MT2 cells assessed as inhibition of viral replication measuring p24 level after 3 days in presence of 10% fetal bovine serum; type: functional; details: Human immunodeficiency virus 1, MT2, Serum, 72 h; read-out: CIC95
In short: (§2)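 Multiple-cycle replication (Spread) assay in MT2 cells with H9IIIB-background mutant virus. Cells were infected overnight at moi ≈ 0.01 without compound, washed, then cultured 3 days across a range of compound concentrations in medium with 10% FBS. p24 was measured in supernatants. CIC95 is the lowest concentration inhibiting replication by ≥95%, reported as the geometric mean of ≥2 determinations.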

[5] = test system: Human immunodeficiency virus; assay: Antiviral activity against wild type HIV H9-3B infected in human MT2 cells assessed as inhibition of viral replication measuring p24 level after 3 days in presence of 50% normal human serum; type: functional; details: Human immunodeficiency virus 1, H9-3B, 72 h, read-out: CIC95; in short: as §1
[6] = test system: Human immunodeficiency virus; assay: Antiviral activity against HIV with reverse transcriptase K103N/Y181C double mutant infected in human MT2 cells assessed as inhibition of viral replication measuring p24 level after 3 days in presence of 10% fetal bovine serum; type: functional; details: Human immunodeficiency virus 1, MT2, Serum, 72 h; read-out: CIC95; in short: as §2
[7] = test system: Human immunodeficiency virus; assay: Antiviral activity against HIV with reverse transcriptase Y181C mutant infected in human MT2 cells assessed as inhibition of viral replication measuring p24 level after 3 days in presence of 10% fetal bovine serum; type: functional; details: Human immunodeficiency virus 1, MT2, Serum, 72 h; read-out: CIC95; in short: as §2
Rattus norvegicus = assay: AUC in Sprague-Dawley rat at 2 mg/kg, iv; type: ADME, organism-based, Plasma; set-up: dose 2 mg/kg, route intravenous; details: in vivo
[8] = Half life in Sprague-Dawley rat at 2 mg/kg, iv; type: ADME, organism-based; set-up: dose 2 mg/kg, route intravenous; details: in vivo
[9] = Clearance in Sprague-Dawley rat at 2 mg/kg, iv; type: ADME, organism-based; set-up: dose 2 mg/kg, route intravenous; details: in vivo
[10] = Volume of distribution in Sprague-Dawley rat at 2 mg/kg, iv; type: ADME, organism-based; set-up: dose 2 mg/kg, route intravenous; details: in vivo

SMILES	IC95 [1]	pKi [2]	pKi [3]	IC95 [4]	IC95 [5]	IC95 [6]	IC95 [7]	AUC (Rattus norvegicus)	half-life [8]	clearance [9]	Vd [10]
N#Cc1cc(Cl)cc(Oc2cc(OCc3noc4nc(C5=NCCN5)ccc34)ccc2Cl)c1	309 nM	8.20	8.64	309 nM	309 nM	–	–	–	–	–	–
N#Cc1cc(Cl)cc(Oc2cc(F)cc(OCc3n[nH]c4nc(N)ccc34)c2)c1	< 3.8 nM	8.48	8.70	309 nM	103 nM	–	–	–	–	–	–
N#Cc1cc(Cl)cc(Oc2ccc(F)c(OCc3n[nH]c4ncccc34)c2)c1	3770 nM	6.46	7.33	> 8300 nM	> 8300 nM	–	–	–	–	–	–
N#Cc1cc(Cl)cc(Oc2cc(F)c(Cl)c(OCc3n[nH]c4ncccc34)c2)c1	11 nM	9.10	8.28	11 nM	103 nM	93 nM	31 nM	–	–	–	–
N#Cc1cc(Cl)cc(Oc2cc(OCc3noc4nc(N)ccc34)cc(F)c2Cl)c1	11 nM	9.10	9.70	103 nM	103 nM	833 nM	31 nM	0.4 µM	1.9 h	44.9 mL/min/kg	5.1 L/kg
N#Cc1cc(Cl)cc(Oc2cc(F)c(Cl)c(OCc3n[nH]c4nc(N)ccc34)c2)c1	2780 nM	< 6.04	6.92	> 8330 nM	> 8330 nM	–	–	–	–	–	–
N#Cc1cc(Cl)cc(Oc2cc(OCc3noc4nc(N5CCOCC5)ccc34)ccc2Cl)c1	103 nM	8.07	8.74	926 nM	956 nM	–	–	–	–	–	–
N#Cc1cc(Cl)cc(Oc2cc(OCc3noc4nc(-n5ccnc5)ccc34)ccc2Cl)c1	33 nM	9.10	9.70	103 nM	309 nM	833 nM	278 nM	0.7 µM	1.7 h	26.9 mL/min/kg	2.2 L/kg
CNc1ccc2c(COc3ccc(Cl)c(Oc4cc(Cl)cc(C#N)c4)c3)noc2n1	103 nM	9.05	9.52	309 nM	103 nM	–	–	0.8 µM	2 h	24.6 mL/min/kg	2 L/kg
CN(C)c1ccc2c(COc3ccc(Cl)c(Oc4cc(Cl)cc(C#N)c4)c3)noc2n1	103 nM	9.05	9.52	309 nM	309 nM	–	–	–	–	–	–
N#Cc1cc(Cl)cc(Oc2cc(OCc3noc4nc(N5CCCCC5)ccc34)ccc2Cl)c1	> 8330 nM	8.14	8.66	> 8330 nM	–	–	> 8330 nM	–	–	–	–
Cc1cc(OCc2n[nH]c3ncccc23)cc(Oc2cc(Cl)cc(C#N)c2)c1Cl	11 nM	8.72	9.40	103 nM	103 nM	278 nM	31 nM	–	–	–	–
N#Cc1cc(Cl)cc(Oc2cc(OCc3noc4nc(N5CCNCC5)ccc34)ccc2Cl)c1	33 nM	8.52	8.77	103 nM	309 nM	833 nM	833 nM	–	–	–	–
N#Cc1cc(Cl)cc(Oc2cc(OCc3noc4ncccc34)ccc2Cl)c1	19 nM	8.68	8.80	103 nM	103 nM	278 nM	93 nM	–	–	–	–
N#Cc1cc(Cl)cc(Oc2cc(OCc3n[nH]c4ncccc34)cc(F)c2Cl)c1	16 nM	9.05	9.30	11 nM	59 nM	93 nM	31 nM	–	–	–	–
N#Cc1cc(Cl)cc(Oc2ccc(Cl)c(OCc3n[nH]c4ncccc34)c2)c1	> 8300 nM	6.85	7.77	> 8300 nM	> 8300 nM	–	–	–	–	–	–

— ChEMBL document CHEMBL1156144, “Biaryl ethers as novel non-nucleoside reverse transcriptase inhibitors with improved potency against key mutant viruses” (J Med Chem, 2009)
